In the library only some 3.9% were active in any assay of this set; here they are far more common.
Gli-Sufu antag: Gli-Sufu pathway antagonists, primary screen, luciferase luminescence, Sufu-KO-LIGHT cells, uHTS; hit rate 0.74% among 340,000; inhibition, % at 5 µM; Sufu-KO-LIGHT fibroblasts, Gli luciferase reporter luminescence;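 active = inhibition above about 55%, limit read from the data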;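 also: 0% = DMSO-treated cells and 100% = wells with medium but no cells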
697 NFkB inh: inhibitors of PMA/ionomycin-induced NF-kB reporter, 697 cells, primary screen, B-cell NF-kB inhibitor project, cell-based, luminescence, uHTS. 697 B-cell NF-kB luciferase reporter, 16 h. AID 435022, 2010. inhibition, % at 4 µM. hit rate 0.33% among 330,000; in the data active = inhibition above about 35%
CHOP inhibitor: inhibitors of CHOP promoter induction, primary screen, cell-based, unfolded protein response, luciferase reporter; CHO-K1 CHOP-promoter luciferase, tunicamycin-induced, 15-18 h; inhibition, % at 10 µM; hit rate 3.8% among 220,000; AID 2732, 2010;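 active = compounds that reduced the stress-induced luciferase reporter signal by more than about 70% of percent inhibition, limit read from the data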;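 also: 0% = tunicamycin plus vehicle and 100% = wells without tunicamycin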
UPR CHOP act: activators of apoptotic CHOP UPR arm, primary screen, cell-based, CHO-CHOP luciferase reporter, luminescence, uHTS; UPR activation; percent of tunicamycin response over DMSO baseline; activation, % at 10 µM; hit rate 0.34% among 330,000;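 active = at 10 µM dose, activation of 40% or more, normalized to positive control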;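 also: 100% = tunicamycin at 10 µg/mL and 0% = DMSO alone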
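Test system: CHO-CHOP cells, stable luciferase reporter of PERK-eIF2a-CHOP signalling | Quantity: 500 CHO-CHOP cells per well | Buffer or medium: F12 plus 10% serum | Compound dosing: 10 µM single point, 0.5% DMSO | Schedule: 6 h compound treatment, 37 °C | Signal: Luciferase luminescence | Control set: Tunicamycin high control, DMSO low control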
XBP1 UPR activ: activators of adaptive XBP1 UPR arm, primary screen, cell-based, CHO-XBP1 luciferase reporter, luminescence, uHTS; IRE1-XBP1 UPR activation; percent of tunicamycin response, DMSO as zero; activation, % at 20 µM; hit rate 0.33% among 330,000; AID 463104, 2010;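 active = versus positive control, 20 µM dose yields 30% or more activation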;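 also: 100% = tunicamycin at 10 µg/mL and 0% = DMSO only wells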
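Material: CHO cell line with stable XBP1 luciferase reporter; schedule: 16-18 h cell attachment at 37 °C, then 6 h compound exposure; signal: glow luminescence from Steady-Glo reagent; medium: serum-containing F12 medium, 10% FBS; benchmarks: tunicamycin 10 µg/mL and vehicle-only wells; read-out: percent activation relative to tunicamycin reference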
Jurkat NFkB inh: inhibitors of induced NF-kB luciferase reporter, primary screen, TCR NF-kB activation inhibitor project, cell-based, luminescence, uHTS | inhibition, % at 4 µM | Jurkat, PMA/ionomycin-induced NF-kB luciferase reporter | hit rate 0.53% among 330,000; in the data active = inhibition above about 50%
697 NFkB conf: PMA/ionomycin-induced NF-kB reporter inhibitors, 697 retest, confirmation, B-cell NF-kB inhibitor project, cell-based, luminescence, single concentration; shares compounds with 697 NFkB inh; 697 B-cell NF-kB luciferase, 16 h; inhibition, % at 4 µM; hit rate 35% among 2,000; AID 449746, 2010; in the data active = inhibition mostly above about 28%, no sharp cut-off; inactive = mostly below about 22%
Numbers without * were called inactive; i = inactive; nt = no result given.

SMILES	Gli-Sufu antag	697 NFkB inh	CHOP inhibitor	UPR CHOP act	XBP1 UPR activ	Jurkat NFkB inh	697 NFkB conf
O=C(CNC(=O)N1CC(=O)Nc2ccccc21)NCCc1cccc(F)c1	-8	-13	nt	0	-1	-7	nt
O=C(NCCCN1CCOCC1)c1cc(-c2ccc(Br)cc2)on1	nt	63*	5	-3	2	3	38*
CCOc1cc(N2CCOCC2)c(OCC)cc1NC(=O)COc1ncnc2ccccc12	5	21	-5	0	2	0	nt
Cn1c(=O)[nH]c(=O)c2c1nc(N1CCOCC1)n2CCc1ccccc1	-1	47*	2	-2	-2	-24	7
CC(C)CCNC(=O)C1CCC(CNS(=O)(=O)c2cccc3nsnc23)CC1 (stereo not drawn)	-2	-5	nt	2	-1	11	nt
Cc1cc(-c2ccc(C)c(S(=O)(=O)N3CCN(c4ccccn4)CC3)c2)on1	9	-16	nt	0	-3	22	nt
CCOc1cc(/C=C2\C(=N)N3N=CSC3=NC2=O)ccc1OS(=O)(=O)c1ccccc1	-22	44*	nt	-1	-7	8	19
Cc1ccccc1Cn1cc(NC(=O)c2cc(-c3ccco3)on2)cn1	5	38*	42	4	7	-26	10
CN(C)S(=O)(=O)c1cccc(NC(=O)C(c2ccccc2)c2ccccc2)c1	-14	17	nt	4	-3	-4	nt
Clc1cccc(CN2CCSCC2)c1Cl	nt	-15	nt	-1	-4	-2	nt
O=C(c1ccc(N2CCCC2)c([N+](=O)[O-])c1)N1CCc2ccccc2C1	17	37*	nt	3	3	3	16
CCOC(=O)/C(=C/c1ccc(OC(=O)c2ccncc2)cc1)C(C)=O	7	15	-37	0	1	-5	nt
O=C(NCc1ccccc1)C1=C[C@H](C2CCCCC2)C[C@H](OCc2ccc(CO)cc2)O1	-12	i	19	3	-4	7	-23
O=C(N/N=C/c1c[nH]c2ccccc12)C1CC1c1ccccc1 (stereo not drawn)	6	-25	42	-1	0	6	nt
CCc1ccc(NC(=O)Nc2ccsc2C(=O)OC)cc1	-45	-358	nt	1	-4	-32	-315
Cc1ccnc(NS(=O)(=O)c2cc([N+](=O)[O-])ccc2C)c1	-4	36*	0	-2	-4	-6	-4
Nc1nc(Nc2ccccc2F)sc1C(=O)c1ccccc1	-38	-260	nt	5	2	-58	-21
CCc1cc(C(=O)N2CCc3c([nH]c4ccccc34)C2c2ccc(OC)cc2F)no1 (stereo not drawn)	-2	i	31	2	-2	-2	-48
COc1ccc(-c2nn(C)c3sc(C(=O)N4CCOCC4)cc23)cc1OC	2	37*	25	0	1	16	4
COc1ccc(C(=O)Nc2nc3ccccc3s2)cc1	-77	-373	nt	-2	-6	-140	-419
Cc1ccc2nc(NC(=O)c3ccc(Br)o3)sc2c1	-76	-277	nt	4	-4	-103	-284
CCNC(=O)OCCC12CC3CC(CC(C3)C1)C2	-2	nt	20	nt	nt	nt	nt
Cc1ccc(C(=O)Nc2cccc(C(=O)NCc3ccccc3)c2)o1	0	36*	29	-1	0	-3	1
COC(=O)C1=C(C)N(c2ccc(Cl)cc2)/C(=C/c2ccc(O)cc2)C1=O	2	36*	-8	4	7	16	29
CCCCN(C(=O)COC(=O)c1ccccc1)c1c(N)n(CCC)c(=O)[nH]c1=O	6	19	nt	-1	-2	5	nt
SMILES	Gli-Sufu antag	697 NFkB inh	CHOP inhibitor	UPR CHOP act	XBP1 UPR activ	Jurkat NFkB inh	697 NFkB conf
COc1ccc(-c2nc(-c3ccc(C(=O)O)cc3)no2)cc1	-143	-315	nt	-6	-6	-17	-353
NC(=O)c1c(NC(NC(=O)c2ccco2)(C(F)(F)F)C(F)(F)F)sc2c1CCCC2	5	39*	61	0	-1	11	7
COc1ccc(C=C(C(C)=O)C(C)=O)cc1OC	11	43*	-41	-2	-1	-9	30*
O=C(CSc1ccc(-c2ccccn2)nn1)Nc1cccc(F)c1	-14	2	nt	2	-3	-20	nt
O=C1c2cccc(NCCNCCO)c2C(=O)c2cccc(NCCNCCO)c21	-10	nt	nt	nt	nt	nt	nt
Cc1ccc(-c2nn3c(C)nnc3c3ccccc23)cc1S(=O)(=O)N1CCN(CCO)CC1	4	37*	22	0	2	-16	37*
O=C(Nc1ccccc1C(=O)Nc1nnc(C(F)(F)F)s1)c1ccccc1	76*	96*	88*	6	2	-3	94*
Cc1noc(C)c1CSc1ccccc1C(=O)N(C)CC(=O)Nc1cccc(F)c1	2	1	nt	2	0	-3	nt
CN(C)C(=O)c1ccc(N=Nc2c(O)c3ccccc3[nH]c2=O)cc1	3	nt	nt	nt	nt	nt	nt
COc1cc(C)nc(NCc2ccccc2)n1	-5	0	33	0	1	-7	nt
CCOC(=O)c1cc(-c2ccccc2)n(CC(=O)Nc2cccc(OC)c2)c1C	11	4	67	-1	-4	2	nt
Cc1ccc(-c2nn3c(C)nnc3c3ccccc23)cc1S(=O)(=O)NCCO	3	18	-32	-1	-2	-5	nt
